In brackets after ≈: the same amount, converted by molar mass. Activity calls are given as the source filed them. No cut-off for these calls is given here.
Key:
[1] = test system: Staphylococcus aureus; assay: Antimicrobial activity against 1.5X10'-3 cfu/ml Staphylococcus aureus ATCC 6538 after 1 to 4 days; type: functional
Summary of the method: (§1)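 Compounds were dissolved in acetone (10 mg/mL stock) and diluted with culture medium into serial dilutions. Tests used Mueller-Hinton broth with 1% Tween 20, incubated aerobically at 36 ± 1 °C for 1–4 days alongside duplicate blanks. Growth was scored by turbidimetry or by plating on agar, and MIC was recorded.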

[2] = test system: Cutibacterium acnes; assay: Antimicrobial activity against 1X10'-3 cfu/ml Propionibacterium acnes ATCC 11827 after 1 to 4 days; type: functional
Summary of the method: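 Compounds were taken from an acetone stock (10 mg/mL), diluted in culture medium and set up as serial dilutions with duplicate blanks. After 1–4 days of incubation, bacterial growth was estimated by turbidimetry or agar plating to give the MIC.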

[3] = test system: Staphylococcus epidermidis; assay: Antimicrobial activity against 1.6X10'-3 cfu/ml Staphylococcus epidermidis ATCC 12228 after 1 to 4 days; type: functional; summary of the method: as §1
[4] = Antioxidant activity assessed as ABTS radical scavenging activity by TEAC method; type: functional
Summary of the method: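 The ABTS radical cation was diluted in PBS, pH 7.4, to an absorbance of 0.70 ± 0.02 at 734 nm at 37 °C. Graded dilutions of compound were added, and absorbance was read at 5, 10, 15 and 20 min after addition.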

[5] = test system: Mus musculus; assay: Acute toxicity in mouse at 2 g/kg; conditions: in vivo

## O=c1oc2ccccc2c(O)c1C(c1cccc(O)c1O)c1c(O)c2ccccc2oc1=O
[1]
  MIC: 6.5 µg/mL (≈ 14.6 µM)
[2]
  MIC: 0.5 µg/mL (≈ 1.13 µM)
[3]
  MIC: 1.9 µg/mL (≈ 4.28 µM)
[4]
  Activity: Active
[5]
  Activity: Non-toxic

## O=c1oc2ccccc2c(O)c1C(c1cc([N+](=O)[O-])ccc1O)c1c(O)c2ccccc2oc1=O
[4]
  Activity: Active

## COc1ccc(C(c2c(O)c3ccccc3oc2=O)c2c(O)c3ccccc3oc2=O)cc1
[4]
  Activity: Active
[5]
  Activity: Non-toxic

## O=c1c(C(c2ccc([N+](=O)[O-])cc2)c2c(O)oc3ccccc3c2=O)c(O)oc2ccccc12
[1]
  MIC: 3.7 µg/mL (≈ 8.09 µM)
[2]
  MIC: 0.5 µg/mL (≈ 1.09 µM)
[3]
  MIC: 1.3 µg/mL (≈ 2.84 µM)
[4]
  Activity: Active
[5]
  Activity: Non-toxic

## Cc1ccc(C(c2c(O)c3ccccc3oc2=O)c2c(O)c3ccccc3oc2=O)cc1
[4]
  Activity: Active
[5]
  Activity: Non-toxic

## COc1cc(C(c2c(O)oc3ccccc3c2=O)c2c(O)oc3ccccc3c2=O)cc(OC)c1OC
[4]
  Activity: Active

## O=c1c(C(c2ccc(C(c3c(O)oc4ccccc4c3=O)c3c(O)oc4ccccc4c3=O)cc2)c2c(O)oc3ccccc3c2=O)c(O)oc2ccccc12
[4]
  Activity: Active
[5]
  Activity: Non-toxic

## O=c1c(C(c2ccccc2)c2c(O)oc3ccccc3c2=O)c(O)oc2ccccc12
[4]
  Activity: Active
